Measurements as given in ChEMBL document CHEMBL3994644, “Discovery of AAT-008, a novel, potent, and selective prostaglandin EP4 receptor antagonist” (Bioorg Med Chem Lett, 2017).
Converted amounts (≈) assume the structure as drawn.

Experiments:
[1] = Solubility of the compound in pH 1.2 simulated gastric fluid; type: physicochemical
[2] = biological target: Prostaglandin E2 receptor EP4 subtype (Mus musculus, UniProt P32240); test: Antagonist activity at mouse recombinant EP4 receptor assessed as inhibition of PGE2-induced cAMP level by cell based assay; type: functional; details: read-out: pA2 (converted)
Prostaglandin E2 receptor EP4 subtype (Mus musculus, UniProt P32240), sequence (P32240 whole entry): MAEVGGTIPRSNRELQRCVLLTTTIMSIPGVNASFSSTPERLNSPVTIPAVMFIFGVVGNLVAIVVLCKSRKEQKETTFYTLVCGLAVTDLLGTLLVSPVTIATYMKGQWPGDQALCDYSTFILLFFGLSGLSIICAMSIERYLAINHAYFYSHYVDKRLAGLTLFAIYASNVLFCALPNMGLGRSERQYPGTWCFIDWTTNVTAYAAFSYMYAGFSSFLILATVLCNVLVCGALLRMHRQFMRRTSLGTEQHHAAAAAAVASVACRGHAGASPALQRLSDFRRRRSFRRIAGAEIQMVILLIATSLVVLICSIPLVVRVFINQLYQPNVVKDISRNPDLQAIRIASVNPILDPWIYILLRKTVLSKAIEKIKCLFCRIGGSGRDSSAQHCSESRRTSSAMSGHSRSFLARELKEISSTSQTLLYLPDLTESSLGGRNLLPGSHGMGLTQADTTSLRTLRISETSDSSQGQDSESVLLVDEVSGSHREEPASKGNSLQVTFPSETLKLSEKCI
Summary of the method: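 Functional antagonism was measured as inhibition of PGE2-induced cAMP in cells transfected with rodent EP4 (mouse or rat). The value is expressed as pA2.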

[3] = Elimination half life in Beagle dog at 1 mg/kg, po; type: ADME, organism-based, Canis lupus familiaris; details: in vivo, read-out: beta t1/2 (converted)
Summary of the method: (§1)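 Single 1 mg/kg dose given IV or PO to rats, dogs and monkeys. Plasma pharmacokinetic parameters were derived and reported as mean SD, N = 4.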

CYP2C19 = CYP2C19 (Homo sapiens, UniProt P33261); test: Inhibition of CYP2C19 (unknown origin) at 1 uM relative to control; type: ADME
CYP2C19, sequence (P33261 whole entry): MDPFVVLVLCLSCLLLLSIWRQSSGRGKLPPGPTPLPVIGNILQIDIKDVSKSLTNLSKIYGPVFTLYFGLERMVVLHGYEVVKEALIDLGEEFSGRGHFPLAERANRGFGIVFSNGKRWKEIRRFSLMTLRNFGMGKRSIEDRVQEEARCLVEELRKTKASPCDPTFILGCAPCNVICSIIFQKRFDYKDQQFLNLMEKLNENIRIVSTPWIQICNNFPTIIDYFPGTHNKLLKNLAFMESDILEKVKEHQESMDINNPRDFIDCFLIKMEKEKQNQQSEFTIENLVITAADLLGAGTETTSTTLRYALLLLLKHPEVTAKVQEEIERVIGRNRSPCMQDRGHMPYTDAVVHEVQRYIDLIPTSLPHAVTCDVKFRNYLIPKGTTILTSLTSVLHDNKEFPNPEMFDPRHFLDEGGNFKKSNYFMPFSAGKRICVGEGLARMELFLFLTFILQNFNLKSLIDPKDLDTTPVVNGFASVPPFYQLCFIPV
Summary of the method: (§2)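 CYP1A, CYP2C9, CYP2C19, CYP2D6 and CYP3A activities were each tested with 1 µM test article. Results are given as percent inhibition of enzyme activity.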

[4] = Solubility of the compound in pH 6.5 PBS; type: physicochemical
[5] = AUC (0 to infinity) in Sprague-Dawley rat at 1 mg/kg, iv; type: ADME, organism-based; parameters: dose 1 mg/kg, route intravenous, time infinity; details: in vivo; summary of the method: as §1
[6] = biological target: Prostaglandin E2 receptor EP4 subtype (Rattus norvegicus, UniProt P43114); test: Antagonist activity at rat recombinant EP4 receptor
Prostaglandin E2 receptor EP4 subtype (Rattus norvegicus, UniProt P43114), sequence (P43114 whole entry): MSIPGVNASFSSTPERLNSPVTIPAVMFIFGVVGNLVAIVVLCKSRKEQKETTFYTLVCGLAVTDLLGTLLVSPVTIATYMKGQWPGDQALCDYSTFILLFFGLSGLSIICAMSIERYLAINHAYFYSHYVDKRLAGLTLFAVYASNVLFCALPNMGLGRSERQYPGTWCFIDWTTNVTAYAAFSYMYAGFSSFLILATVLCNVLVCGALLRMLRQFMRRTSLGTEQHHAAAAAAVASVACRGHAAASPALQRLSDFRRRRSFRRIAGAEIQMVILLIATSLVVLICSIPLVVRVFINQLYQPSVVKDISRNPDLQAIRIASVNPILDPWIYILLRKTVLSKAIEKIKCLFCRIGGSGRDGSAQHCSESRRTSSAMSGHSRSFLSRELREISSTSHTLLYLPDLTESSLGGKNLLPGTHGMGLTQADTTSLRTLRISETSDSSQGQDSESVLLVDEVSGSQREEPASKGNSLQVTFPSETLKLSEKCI

[7] = Half life in hepatocytes (unknown origin); type: ADME, cell-based, Hepatocyte
[8] = biological target: T1, Prostaglandin E2 receptor EP3 subtype (Homo sapiens, UniProt P43115); test: Antagonist activity at human EP3 receptor
T1 sequence (P43115 whole entry): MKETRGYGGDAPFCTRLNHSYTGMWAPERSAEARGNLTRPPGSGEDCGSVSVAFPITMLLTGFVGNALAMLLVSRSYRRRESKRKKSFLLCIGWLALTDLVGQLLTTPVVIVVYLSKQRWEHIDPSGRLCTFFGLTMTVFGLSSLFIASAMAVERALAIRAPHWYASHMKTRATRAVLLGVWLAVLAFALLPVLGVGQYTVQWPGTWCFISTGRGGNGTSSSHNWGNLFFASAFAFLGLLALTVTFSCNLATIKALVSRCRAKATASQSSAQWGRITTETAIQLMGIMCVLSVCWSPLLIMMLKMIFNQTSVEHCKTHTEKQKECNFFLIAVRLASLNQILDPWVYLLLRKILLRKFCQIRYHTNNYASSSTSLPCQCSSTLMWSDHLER

[9] = Total clearance in Sprague-Dawley rat at 1 mg/kg, iv; type: ADME, organism-based; details: in vivo
Summary of the method: (§3)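 A single intravenous injection at 1 mg/kg was given. Plasma concentration–time data gave total clearance (CL_total, mL/min/kg) and steady-state volume of distribution (Vd_ss, L/kg). Values are mean SD of N = 4 animals per species.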

[10] = Elimination half life in cynomolgus monkey at 1 mg/kg, iv; type: ADME, organism-based, Macaca fascicularis; details: in vivo, read-out: beta t1/2 (converted); summary of the method: as §1
[11] = AUC (0 to infinity) in Beagle dog at 1 mg/kg, po; type: ADME, organism-based, Canis lupus familiaris; parameters: dose 1 mg/kg, time infinity, route oral; details: in vivo; summary of the method: as §1
[12] = Volume of distribution at steady state in cynomolgus monkey at 1 mg/kg, iv; type: ADME, organism-based, Macaca fascicularis; details: in vivo, read-out: Vdss; summary of the method: as §3
[13] = Elimination half life in Beagle dog at 1 mg/kg, iv; type: ADME, organism-based, Canis lupus familiaris; details: in vivo, read-out: beta t1/2 (converted); summary of the method: as §1
CYP3A = test: Inhibition of CYP3A (unknown origin) at 1 uM relative to control; type: ADME; details: human; summary of the method: as §2
[14] = biological target: Prostaglandin E2 receptor EP2 subtype (Homo sapiens, UniProt P43116); test: Antagonist activity at human EP2 receptor
Prostaglandin E2 receptor EP2 subtype, sequence (P43116 whole entry): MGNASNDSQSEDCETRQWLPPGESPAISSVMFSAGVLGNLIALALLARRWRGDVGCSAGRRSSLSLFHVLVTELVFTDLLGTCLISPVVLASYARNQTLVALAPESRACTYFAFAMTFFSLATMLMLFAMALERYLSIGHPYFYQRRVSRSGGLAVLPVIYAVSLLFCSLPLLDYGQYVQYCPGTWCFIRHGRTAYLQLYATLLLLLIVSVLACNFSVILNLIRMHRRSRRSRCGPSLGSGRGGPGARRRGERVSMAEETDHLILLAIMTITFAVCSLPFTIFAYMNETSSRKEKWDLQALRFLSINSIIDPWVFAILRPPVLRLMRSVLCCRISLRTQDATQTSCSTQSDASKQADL

[15] = Total clearance in Beagle dog at 1 mg/kg, iv; type: ADME, organism-based, Canis lupus familiaris; details: in vivo; summary of the method: as §3
[16] = Apparent permeability from apical to basolateral side in human Caco2 cells; type: ADME, cell-based; details: Caco-2
Summary of the method: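 Caco-2 monolayer permeability (Papp, apical to basolateral) was measured under constant pH, with the apical side at pH 6.5 and the basolateral side at pH 7.4.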

[17] = Cmax in Beagle dog at 1 mg/kg, po; type: ADME, organism-based, Canis lupus familiaris; parameters: dose 1 mg/kg, route oral; details: in vivo; summary of the method: as §1
[18] = biological target: T2, Prostaglandin E2 receptor EP4 subtype (Homo sapiens, UniProt P35408); test: Antagonist activity at human EP4 receptor expressed in HEK293 cells assessed as inhibition of PGE2-induced cAMP level by HTS assay; type: functional, cell-based
T2 sequence (P35408 whole entry): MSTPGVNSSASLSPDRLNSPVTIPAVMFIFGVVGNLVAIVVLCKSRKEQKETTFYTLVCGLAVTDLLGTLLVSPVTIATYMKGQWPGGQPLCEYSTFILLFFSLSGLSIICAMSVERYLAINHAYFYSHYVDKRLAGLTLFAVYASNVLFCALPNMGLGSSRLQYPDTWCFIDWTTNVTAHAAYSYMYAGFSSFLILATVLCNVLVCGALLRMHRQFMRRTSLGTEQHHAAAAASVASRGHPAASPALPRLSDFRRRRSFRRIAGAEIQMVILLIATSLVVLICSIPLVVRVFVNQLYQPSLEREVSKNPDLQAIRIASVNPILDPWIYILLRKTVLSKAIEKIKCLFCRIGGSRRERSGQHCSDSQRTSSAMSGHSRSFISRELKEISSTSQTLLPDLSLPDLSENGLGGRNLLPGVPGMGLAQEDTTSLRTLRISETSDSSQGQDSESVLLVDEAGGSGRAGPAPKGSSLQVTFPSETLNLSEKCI

[19] = Volume of distribution at steady state in Sprague-Dawley rat at 1 mg/kg, iv; type: ADME, organism-based; details: in vivo, read-out: Vdss; summary of the method: as §3
[20] = Lipophilicity, log D of the compound at pH 1.2; type: physicochemical; details: buffer
[21] = Cmax in Sprague-Dawley rat at 1 mg/kg, po; type: ADME, organism-based; parameters: dose 1 mg/kg, route oral; details: in vivo; summary of the method: as §1
[22] = AUC (0 to infinity) in Beagle dog at 1 mg/kg, iv; type: ADME, organism-based, Canis lupus familiaris; parameters: dose 1 mg/kg, time infinity, route intravenous; details: in vivo; summary of the method: as §1
[23] = Oral bioavailability in Sprague-Dawley rat at 1 mg/kg; type: ADME, organism-based; details: in vivo; summary of the method: as §1
[24] = biological target: Prostaglandin F2-alpha receptor (Homo sapiens, UniProt P43088); test: Antagonist activity at human FP receptor
Prostaglandin F2-alpha receptor, sequence (P43088 whole entry): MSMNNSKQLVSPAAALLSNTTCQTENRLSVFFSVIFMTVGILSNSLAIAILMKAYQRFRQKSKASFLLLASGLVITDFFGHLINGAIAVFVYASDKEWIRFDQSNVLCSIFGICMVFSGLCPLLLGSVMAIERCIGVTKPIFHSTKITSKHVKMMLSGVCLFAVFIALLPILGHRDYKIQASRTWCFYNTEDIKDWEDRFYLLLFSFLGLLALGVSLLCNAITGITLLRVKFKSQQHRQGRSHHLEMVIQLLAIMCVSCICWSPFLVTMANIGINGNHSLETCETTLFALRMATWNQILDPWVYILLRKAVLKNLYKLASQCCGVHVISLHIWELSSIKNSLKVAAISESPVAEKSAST

[25] = Half life in human liver microsomes; type: ADME, microsome
[26] = biological target: T2, Prostaglandin E2 receptor EP4 subtype; test: Displacement of [3H]PGE from human EP4 receptor expressed in HEK293 cell membranes
Summary of the method: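 Membrane binding assay using [3H]PGE2 with membranes from HEK-293 cells expressing human EP4. The value is expressed as Ki.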

[27] = AUC (0 to infinity) in cynomolgus monkey at 1 mg/kg, po; type: ADME, organism-based, Macaca fascicularis; parameters: dose 1 mg/kg, time infinity, route oral; details: in vivo; summary of the method: as §1
[28] = Elimination half life in cynomolgus monkey at 1 mg/kg, po; type: ADME, organism-based, Macaca fascicularis; details: in vivo, read-out: beta t1/2 (converted); summary of the method: as §1
[29] = biological target: Prostaglandin E receptor 4 (Canis lupus familiaris, UniProt Q9TU16); test: Antagonist activity at dog recombinant EP4 receptor
Prostaglandin E receptor 4, sequence (Q9TU16 whole entry): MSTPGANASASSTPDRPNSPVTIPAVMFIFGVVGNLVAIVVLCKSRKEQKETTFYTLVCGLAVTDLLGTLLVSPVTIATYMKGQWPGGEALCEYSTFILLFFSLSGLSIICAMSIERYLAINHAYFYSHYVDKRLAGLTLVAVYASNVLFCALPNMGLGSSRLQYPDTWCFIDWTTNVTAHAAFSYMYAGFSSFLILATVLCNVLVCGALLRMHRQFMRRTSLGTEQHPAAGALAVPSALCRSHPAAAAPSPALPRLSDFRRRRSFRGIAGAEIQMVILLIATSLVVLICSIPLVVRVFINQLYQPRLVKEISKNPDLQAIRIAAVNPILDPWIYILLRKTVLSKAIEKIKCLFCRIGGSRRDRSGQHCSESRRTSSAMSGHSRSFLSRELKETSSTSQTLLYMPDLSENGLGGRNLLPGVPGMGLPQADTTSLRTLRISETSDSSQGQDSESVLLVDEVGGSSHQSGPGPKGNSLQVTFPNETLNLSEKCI

Rattus norvegicus [30] = test: Analgesic activity in po dosed rat assessed as inhibition of carrageenan-induced mechanical hyperalgesia measured at 1 hr post dose; type: functional
Summary of the method: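 Rats dosed orally. Mechanical hyperalgesia was induced with carrageenan and assessed 1 h post dose. The value is the minimum effective dose (MED, mg/kg PO).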

[31] = AUC (0 to infinity) in cynomolgus monkey at 1 mg/kg, iv; type: ADME, organism-based, Macaca fascicularis; parameters: dose 1 mg/kg, route intravenous, time infinity; details: in vivo; summary of the method: as §1
[32] = Antagonist activity at human DP receptor
Rattus norvegicus [33] = test: Analgesic activity in po dosed rat model of chronic inflammatory pain assessed as inhibition of CFA-induced weight bearing deficit; type: functional
Summary of the method: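 Chronic inflammatory pain was modelled in rats with CFA and read out as weight bearing deficit after oral dosing. The value is the minimum effective dose (MED, mg/kg PO).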

[34] = Elimination half life in Sprague-Dawley rat at 1 mg/kg, po; type: ADME, organism-based; details: in vivo, read-out: beta t1/2 (converted); summary of the method: as §1
[35] = Oral bioavailability in Beagle dog at 1 mg/kg; type: ADME, organism-based, Canis lupus familiaris; details: in vivo; summary of the method: as §1
[36] = Lipophilicity, log D of the compound at pH 7.4; type: physicochemical; details: buffer
[37] = Total clearance in cynomolgus monkey at 1 mg/kg, iv; type: ADME, organism-based, Macaca fascicularis; details: in vivo; summary of the method: as §3
[38] = Tmax in Beagle dog at 1 mg/kg, po; type: ADME, organism-based, Canis lupus familiaris; details: in vivo; summary of the method: as §1
CYP2D6 = CYP2D6 (Homo sapiens, UniProt P10635); test: Inhibition of CYP2D6 (unknown origin) at 1 uM relative to control; type: ADME; summary of the method: as §2
CYP2D6, sequence (P10635 whole entry): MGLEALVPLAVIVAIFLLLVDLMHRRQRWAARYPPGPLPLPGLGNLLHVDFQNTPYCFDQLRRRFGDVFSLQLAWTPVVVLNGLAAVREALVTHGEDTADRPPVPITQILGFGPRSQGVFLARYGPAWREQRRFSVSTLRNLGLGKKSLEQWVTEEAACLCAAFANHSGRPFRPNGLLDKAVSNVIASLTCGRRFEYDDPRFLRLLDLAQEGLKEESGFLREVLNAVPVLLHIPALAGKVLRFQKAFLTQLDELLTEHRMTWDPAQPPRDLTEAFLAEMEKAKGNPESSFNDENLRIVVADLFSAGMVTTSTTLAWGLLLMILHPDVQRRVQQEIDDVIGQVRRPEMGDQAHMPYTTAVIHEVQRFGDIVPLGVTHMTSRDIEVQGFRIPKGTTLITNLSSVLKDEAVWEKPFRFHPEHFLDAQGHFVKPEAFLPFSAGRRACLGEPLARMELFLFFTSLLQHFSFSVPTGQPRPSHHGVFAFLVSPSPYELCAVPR

C[C@H](NC(=O)c1cc(Cl)cnc1Oc1cccc(F)c1)c1ccc(C(=O)O)cc1
solubility [1]: 0.29 µg/mL (≈ 0.699 µM) | Kb [2]: 1 nM | half-life [3]: 7.95 h | inhibition at 1 µM (CYP2C19): < 5% | solubility [4]: 73 µg/mL (≈ 176 µM) | AUC(0-inf) [5]: 9620 ng·h/mL | Ki [6]: 6.1 nM | half-life [7]: > 6 h | IC50 [8]: > 20000 nM | Ki [8]: > 6000 nM | clearance [9]: 1.75 mL/min/kg | half-life [10]: 14.5 h | AUC(0-inf) [11]: 6080 ng·h/mL | Vd [12]: 4.7 L/kg | half-life [13]: 8.43 h | inhibition at 1 µM (CYP3A): < 5% | IC50 [14]: 1890 nM | Ki [14]: 1840 nM | clearance [15]: 2.3 mL/min/kg | Papp A→B [16]: 20.1 ×10⁻⁶ cm/s | Cmax [17]: 1450 ng/mL | A2 [18]: 1.1 nM | IC50 [18]: 16.3 nM | Kb ([18]; read-out: pA2 (converted)): 1.07 nM | Vd [19]: 0.593 L/kg | logD [20]: 3.8 | Cmax [21]: 994 ng/mL | AUC(0-inf) [22]: 7490 ng·h/mL | bioavailability [23]: 73.6% | Ki [24]: > 6000 nM | half-life [25]: > 2 h | IC50 [26]: 2.4 nM | Ki [26]: 0.97 nM | AUC(0-inf) [27]: 2460 ng·h/mL | half-life [28]: 21.9 h | Ki [29]: 38 nM | inhibition (Rattus norvegicus [30]): Dose-dependent effect | minimal effective dose (Rattus norvegicus [30]; read-out: MED): 1 mg/kg | AUC(0-inf) [31]: 3390 ng·h/mL | Ki [32]: > 6000 nM | inhibition (Rattus norvegicus [33]): Dose-dependent effect | minimal effective dose (Rattus norvegicus [33]; read-out: MED): 1 mg/kg | half-life [34]: 3.71 h | bioavailability [35]: 80.6% | logD [36]: 0.7 | clearance [37]: 5.31 mL/min/kg | Tmax [38]: 0.438 h | inhibition at 1 µM (CYP2D6): < 5%
